From publication PMC2606940 (The Journal of General Physiology, 2009)
Where two headings read alike, the source gives them in different places.

Target: T1, CLC-0 E166C/E127Q mutant (E127Q/K519) (Torpedo marmorata, UniProt P21564, C212S/E127Q/E166C)
T1 sequence (P21564 1-805 E127Q/E166C/C212S): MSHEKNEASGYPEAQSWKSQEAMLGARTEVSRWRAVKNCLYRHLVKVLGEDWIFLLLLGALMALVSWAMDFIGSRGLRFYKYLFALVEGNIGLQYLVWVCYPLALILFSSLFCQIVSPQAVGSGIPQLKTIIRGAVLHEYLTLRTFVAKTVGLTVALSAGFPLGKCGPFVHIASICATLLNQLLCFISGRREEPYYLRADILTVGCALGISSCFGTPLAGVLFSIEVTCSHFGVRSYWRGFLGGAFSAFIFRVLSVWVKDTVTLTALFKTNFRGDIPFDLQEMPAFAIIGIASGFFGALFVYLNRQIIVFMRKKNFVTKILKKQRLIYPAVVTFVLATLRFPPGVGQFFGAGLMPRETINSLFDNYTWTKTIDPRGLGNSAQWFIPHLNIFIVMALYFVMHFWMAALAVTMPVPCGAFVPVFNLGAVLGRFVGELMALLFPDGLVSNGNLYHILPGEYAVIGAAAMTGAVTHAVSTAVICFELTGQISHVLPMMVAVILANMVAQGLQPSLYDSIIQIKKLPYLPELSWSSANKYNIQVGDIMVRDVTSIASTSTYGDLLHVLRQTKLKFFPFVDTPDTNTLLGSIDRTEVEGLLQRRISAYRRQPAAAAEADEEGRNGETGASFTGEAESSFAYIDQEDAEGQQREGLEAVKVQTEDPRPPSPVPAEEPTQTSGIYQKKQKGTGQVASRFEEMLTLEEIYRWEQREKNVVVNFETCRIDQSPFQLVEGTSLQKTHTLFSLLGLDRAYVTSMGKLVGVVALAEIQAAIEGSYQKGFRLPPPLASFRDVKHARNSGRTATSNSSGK
Assay type: cell-based
Conditions: for IC50: read-out: Apparent affinity (K1/2)
In short: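 CLC-0 mutants in the C212S background were transfected into HEK293 cells with lipofectamine and recorded 1–3 d later as excised inside-out patches. Both sides held 130 mM NaCl, 5 mM MgCl2, 10 mM HEPES and 1 mM EGTA, pH 7.4. CPA was perfused continuously onto the cytoplasmic face. Steady-state current over the last 10 ms was normalized to bracketing blocker-free controls and fitted to a Langmuir function for K1/2. Values are mean ± SEM of ~4–6 patches.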

O=C(O)COc1ccc(Cl)cc1 [CPA, p-chlorophenoxy acetate]
IC50 (−40 mV): 491 ± 58 µM | IC50 (−60 mV): 228 ± 23 µM | IC50 (−80 mV): 113 ± 10 µM | IC50 (−100 mV): 57 ± 4 µM | IC50 (−120 mV): 33 ± 3 µM | IC50 (−140 mV): 21 ± 2 µM | IC50 (−160 mV): 15 ± 2 µM | apparent koff (−160 mV): 17.9 s⁻¹ | apparent kon (−160 mV): 760000 M⁻¹ s⁻¹
